The text below walks through data of ChEMBL document CHEMBL1153523, “Design, synthesis, and biological activity of a family of novel ceramide analogues in chemoresistant breast cancer cells” (J Med Chem, 2009).

Data set [1] relates to MCF7. As to the kind of experiment: Inhibition of clonogenic survival of human MCF7 cells after 10 days by microscopy. Conditions: MCF7, 240 h. Type of data set: functional, cell-based. In a few lines: (§1)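 Clonogenic survival: cells were treated at 0.1 to 20 µM for 10 days. Colonies were then fixed and stained, and counts were expressed as percent of vehicle control.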
Data set [2] concerns MCF7. The data set can be described thus: Inhibition of clonogenic survival of human MCF7 cells at 0.1 to 20 uM after 10 days by microscopy. Type of data set: functional, cell-based. In a few lines: as §1
Data set [3] has as its system MCF7. The data set can be described thus: Inhibition of clonogenic survival of tumor necrosis factor-resistant human MCF7 cells at 0.1 to 20 uM after 10 days by microscopy. Type of data set: functional, cell-based. In a few lines: as §1
In data set [4] the test system is MDA-MB-231. As to the kind of experiment: Inhibition of clonogenic survival of endocrine-resistant human MDA-MB-231 cells at 0.1 to 20 uM after 10 days by microscopy. It counts as functional, cell-based. In outline:
as §1

Data set [5] has as its system MDA-MB-231. The data set can be described thus: Inhibition of clonogenic survival of endocrine-resistant human MDA-MB-231 cells after 10 days by microscopy. It counts as functional, cell-based. Conditions: MDA-MB-231, 240 h. In outline: as §1
Data set [6] concerns MCF7. As to the kind of experiment: Inhibition of clonogenic survival of tumor necrosis factor-resistant human MCF7 cells after 10 days by microscopy. It counts as functional, cell-based. Conditions: MCF7, 240 h. In a few lines:
as §1

Data set [7] relates to MCF7. As to the kind of experiment: Decrease in endogenous sphingosine-1-phosphate level in tumor necrosis factor-resistant human MCF7 cells at 10 uM after by ESI/MS/MS analysis. Type of data set: functional, cell-based. In outline:
(§2)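 MCF-7, MDA-MB-231 or MCF-7TN-R cells were treated at 10 µM for 24 h, and cellular sphingolipid species were then quantified. Values are mean ± SE of two independent experiments.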

Data set [8] in a line: Antiproliferative activity against human MCF10A cells at 100 uM after 24 hrs by MTT assay. Type of data set: cell-based. Conditions: mcf-10a. In a few lines: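 Normal MCF10A breast epithelial cells were exposed to drug at 0.1–100 µM for 24 h, and proliferation was measured. Values are mean ± SE of four independent experiments.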
Background: Formazan colour is commonly taken as a measure of viable cells.

Data set [9] deals with MCF7. As to the kind of experiment: Decrease in endogenous sphingosine-1-phosphate level in human MCF7 cells at 10 uM after by ESI/MS/MS analysis. It counts as functional, cell-based. In outline: as §2
Data set [10] relates to MCF7. The data set can be described thus: Induction of apoptosis in human MCF7 cells assessed as appearance of nucleosomes in cytoplasm at 9.4 uM after 24 hrs by ELISA relative to DMSO control. Type of data set: functional. In outline:
(§3)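 Apoptosis in MCF-7 cells was measured by a cell death detection ELISA after 24 h exposure at 8.3 or 9.4 µM. Values are mean ± SE of three independent experiments.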
A general note: An ELISA detects its analyte on a solid surface through an enzyme-linked reagent.

The test system of data set [11] is MDA-MB-231. As to the kind of experiment: Decrease in endogenous sphingosine-1-phosphate level in endocrine-resistant human MDA-MB-231 cells at 10 uM after by ESI/MS/MS analysis. It counts as functional, cell-based. In outline:
as §2

The subject of data set [12] is MCF7. The data set can be described thus: Increase in endogenous dihydrosphingosine level in tumor necrosis factor-resistant human MCF7 cells at 10 uM after 24 hrs by ESI/MS/MS analysis relative to DMSO control. Type of data set: functional. In outline:
as §2

In data set [13] the test system is MDA-MB-231. As to the kind of experiment: Increase in endogenous sphingosine-1-phosphate level in endocrine-resistant human MDA-MB-231 cells at 10 uM after by ESI/MS/MS analysis. Type of data set: functional, cell-based. In outline: as §2
Data set [14] concerns MCF7. The data set can be described thus: Selectivity for tumor necrosis factor-resistant human MCF7 cells over human MCF10A cells.
The subject of data set [15] is MCF7. The data set can be described thus: Induction of apoptosis in human MCF7 cells assessed as appearance of nucleosomes in cytoplasm at 8.3 uM after 24 hrs by ELISA relative to DMSO control. Type of data set: functional. In a few lines:
as §3

For data set [16], the system named is MCF7. The data set can be described thus: Increase in endogenous sphingosine-1-phosphate level in tumor necrosis factor-resistant human MCF7 cells at 10 uM after by ESI/MS/MS analysis. Type of data set: functional, cell-based. In outline:
as §2

Data set [17] relates to MCF7. As to the kind of experiment: Increase in endogenous sphingosine-1-phosphate level in human MCF7 cells at 10 uM after by ESI/MS/MS analysis. Type of data set: functional, cell-based. In a few lines: as §2

The source made the active and inactive calls. No cut-off for these calls is given here.

One may read the IC50 as the concentration that gives 50% inhibition. A high value points to weaker potency.

As to `CCCCCCCCCCCCCCNC(=O)[C@H](CO)NC(C)=O`, the values for the IC50 in [1], in data set [5] and in [6] were 44.7 µM, 75.1 µM and 52.7 µM, respectively. For the same compound, the outcome in data set [2], in data set [3] and in data set [4] was Active.
Take `CCCCCCCCCCCCCCNC(=O)[C@H](CO)/N=C/c1ccccc1`: the outcome in data set [7], in data set [2], in [3], in [4], in data set [9] and in data set [11] was Active. Also, the IC50 in data set [1] worked out at 4.7 µM; in data set [5], 2.4 µM; in data set [6], 7.7 µM. In data set [8], the Activity entry is given as “Non-toxic”. Moreover, the results for the “fold change (FC)” value in [10] and in data set [12] were 5.4 and 50, respectively.
Consider `CCCCCCCCCCCCCCNC(=O)[C@H](CO)NCc1ccccc1`, for which the IC50 in [1] turned out to be 5 µM; in data set [5], 10.5 µM; in data set [6] it was 15.2 µM. In addition, the result in data set [2], in [3] and in data set [4] was Active.
In the case of `CCCCCCCCCCCCC/C=C/[C@@H](O)[C@H](CO)NC(=O)CCCCCCC`, the IC50 in [1] turned out to be 4.2 µM; in [5] it was 3 µM; in data set [6], 8.6 µM. Besides, the outcome in data set [13], in data set [16] and in [17] was Active. Also, the Activity result in data set [8] is listed as “Non-toxic”. For the same compound, the Ratio in [14] is above 50. Besides, the “fold change (FC)” value in data set [15] came to 5.
With `CCCCCCCCCCCCCCNC(=O)[C@H](CO)NC(=O)C(C)(C)C`, the IC50 in data set [1] amounted to 6.7 µM; in [5], 6.1 µM; in [6], 11.1 µM. Further, the outcome in [2], in [3] and in data set [4] was Active.
For `CCCCCCCCCCCCCCC[C@H](O)[C@@H](CO)NC(=O)CCCCCCC` (single isomer, unassigned), the results for the IC50 in [1], in data set [5] and in data set [6] were 31.7 µM, 41.4 µM and 49.6 µM, respectively.
`CCCCCCCCCCCCCCNC(=O)[C@H](CO)NC(=O)c1cc(OC)cc(OC)c1`: the IC50 was 11.2 µM in data set [1], 6.6 µM in [5] and 15 µM in data set [6]. In addition, the outcome in [2], in data set [3] and in [4] was Active.
For `CCCCCCCCCCCCCCNC(=O)[C@H](CO)NC(=O)C1CCCCC1`, the IC50 in data set [1] is 7.2 µM; in [5], 11.5 µM; in data set [6] it was 23.5 µM. Also, the outcome in data set [2], in [3] and in data set [4] was Active.
